From ChEMBL document CHEMBL5058577, “EUbOPEN Chemogenomics Library 2 (Multiplex)” (2022)

System: HEK-293T
Assay: Multiplex assay against HEK293T
Assay type: toxicity, cell-based
Settings: human
Method in brief: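 With compound added, live cells were imaged on a CQ1 microscope at 37°C and 5% CO2; staining with Hoechst33342, BioTracker Green Microtubule Cytoskeleton Dye, MitoTracker Red and Annexin V Alexa Fluor 680 had been done at seeding. The CellPathfinder machine-learning gating scheme split cells into Hoechst high-intensity objects or normal cells, normal cells into healthy, pyknosed or fragmented nuclei, and pyknosed cells into mitotic or apoptotic. The tubulin, mitochondrial-mass and membrane-permeability phenotypes are per cents of healthy-nucleus cells.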

[1] = 12 h, 1 µM, compound concentration 1 uM, replicate 1
[2] = 12 h, 1 µM, compound concentration 1 uM, replicate 2
[3] = 12 h, 10 µM, compound concentration 10 uM, replicate 1
[4] = 12 h, 10 µM, compound concentration 10 uM, replicate 2
[5] = 24 h, 1 µM, compound concentration 1 uM, replicate 1
[6] = 24 h, 1 µM, compound concentration 1 uM, replicate 2
[7] = 24 h, 10 µM, compound concentration 10 uM, replicate 1
[8] = 24 h, 10 µM, compound concentration 10 uM, replicate 2
[9] = 48 h, 1 µM, compound concentration 1 uM, replicate 1
[10] = 48 h, 1 µM, compound concentration 1 uM, replicate 2
[11] = 48 h, 10 µM, compound concentration 10 uM, replicate 1
[12] = 48 h, 10 µM, compound concentration 10 uM, replicate 2

CCc1nn2c(C)cc(C)nc2c1Cc1ccc(-c2nnc(C3CCNCC3)o2)cc1
Population Apoptotic (%) [1]: 35% | Population Fragmented Nuclei (%) [1]: 9% | Population Healthy Nuclei (%) [1]: 80% | Population Hoechst High Intensity Objects (%) [1]: 7% | Population Membrane Permeable-Phenotype (%) [1]: 0% | Population Mitochondria Different-Phenotype (%) [1]: 54% | Population Mitotic Cells (%) [1]: 64% | Population Normal (%) [1]: 92% | Population Pyknosed Nuclei (%) [1]: 10% | Population Tubulin-Different-Phenotype (%) [1]: 37% | Total Cell Count [1]: 401 | Population Apoptotic (%) [2]: 51% | Population Fragmented Nuclei (%) [2]: 7% | Population Healthy Nuclei (%) [2]: 78% | Population Hoechst High Intensity Objects (%) [2]: 5% | Population Mitochondria Different-Phenotype (%) [2]: 62% | Population Mitotic Cells (%) [2]: 48% | Population Normal (%) [2]: 94% | Population Pyknosed Nuclei (%) [2]: 13% | Population Tubulin-Different-Phenotype (%) [2]: 19% | Total Cell Count [2]: 395 | Population Apoptotic (%) [3]: 63% | Population Fragmented Nuclei (%) [3]: 6% | Population Healthy Nuclei (%) [3]: 68% | Population Hoechst High Intensity Objects (%) [3]: 11% | Population Membrane Permeable-Phenotype (%) [3]: 0% | Population Mitochondria Different-Phenotype (%) [3]: 85% | Population Mitotic Cells (%) [3]: 36% | Population Normal (%) [3]: 88% | Population Pyknosed Nuclei (%) [3]: 25% | Population Tubulin-Different-Phenotype (%) [3]: 65% | Total Cell Count [3]: 319 | Population Apoptotic (%) [4]: 56% | Population Fragmented Nuclei (%) [4]: 4% | Population Healthy Nuclei (%) [4]: 78% | Population Hoechst High Intensity Objects (%) [4]: 12% | Population Mitochondria Different-Phenotype (%) [4]: 86% | Population Mitotic Cells (%) [4]: 43% | Population Normal (%) [4]: 87% | Population Pyknosed Nuclei (%) [4]: 17% | Population Tubulin-Different-Phenotype (%) [4]: 48% | Total Cell Count [4]: 293 | Population Apoptotic (%) [5]: 44% | Population Fragmented Nuclei (%) [5]: 10% | Population Healthy Nuclei (%) [5]: 76% | Population Hoechst High Intensity Objects (%) [5]: 4% | Population Membrane Permeable-Phenotype (%) [5]: 0% | Population Mitochondria Different-Phenotype (%) [5]: 36% | Population Mitotic Cells (%) [5]: 55% | Population Normal (%) [5]: 95% | Population Pyknosed Nuclei (%) [5]: 13% | Population Tubulin-Different-Phenotype (%) [5]: 23% | Total Cell Count [5]: 529 | Population Apoptotic (%) [6]: 34% | Population Fragmented Nuclei (%) [6]: 7% | Population Healthy Nuclei (%) [6]: 78% | Population Hoechst High Intensity Objects (%) [6]: 5% | Population Mitochondria Different-Phenotype (%) [6]: 50% | Population Mitotic Cells (%) [6]: 65% | Population Normal (%) [6]: 94% | Population Tubulin-Different-Phenotype (%) [6]: 19% | Total Cell Count [6]: 542 | Population Apoptotic (%) [7]: 69% | Population Fragmented Nuclei (%) [7]: 11% | Population Healthy Nuclei (%) [7]: 72% | Population Hoechst High Intensity Objects (%) [7]: 5% | Population Membrane Permeable-Phenotype (%) [7]: 0% | Population Mitochondria Different-Phenotype (%) [7]: 73% | Population Mitotic Cells (%) [7]: 30% | Population Normal (%) [7]: 94% | Population Pyknosed Nuclei (%) [7]: 15% | Population Tubulin-Different-Phenotype (%) [7]: 50% | Total Cell Count [7]: 448 | Population Apoptotic (%) [8]: 41% | Population Fragmented Nuclei (%) [8]: 10% | Population Healthy Nuclei (%) [8]: 77% | Population Hoechst High Intensity Objects (%) [8]: 7% | Population Mitochondria Different-Phenotype (%) [8]: 78% | Population Mitotic Cells (%) [8]: 58% | Population Normal (%) [8]: 92% | Population Pyknosed Nuclei (%) [8]: 11% | Population Tubulin-Different-Phenotype (%) [8]: 45% | Total Cell Count [8]: 389 | Population Apoptotic (%) [9]: 28% | Population Fragmented Nuclei (%) [9]: 12% | Population Healthy Nuclei (%) [9]: 79% | Population Hoechst High Intensity Objects (%) [9]: 2% | Population Membrane Permeable-Phenotype (%) [9]: 0% | Population Mitochondria Different-Phenotype (%) [9]: 25% | Population Mitotic Cells (%) [9]: 71% | Population Normal (%) [9]: 97% | Population Pyknosed Nuclei (%) [9]: 8% | Population Tubulin-Different-Phenotype (%) [9]: 15% | Total Cell Count [9]: 842 | Population Apoptotic (%) [10]: 32% | Population Fragmented Nuclei (%) [10]: 11% | Population Healthy Nuclei (%) [10]: 83% | Population Hoechst High Intensity Objects (%) [10]: 5% | Population Mitochondria Different-Phenotype (%) [10]: 24% | Population Mitotic Cells (%) [10]: 67% | Population Normal (%) [10]: 94% | Population Pyknosed Nuclei (%) [10]: 5% | Population Tubulin-Different-Phenotype (%) [10]: 10% | Total Cell Count [10]: 829 | Population Apoptotic (%) [11]: 54% | Population Fragmented Nuclei (%) [11]: 14% | Population Healthy Nuclei (%) [11]: 72% | Population Hoechst High Intensity Objects (%) [11]: 4% | Population Membrane Permeable-Phenotype (%) [11]: 0% | Population Mitochondria Different-Phenotype (%) [11]: 59% | Population Mitotic Cells (%) [11]: 45% | Population Normal (%) [11]: 95% | Population Pyknosed Nuclei (%) [11]: 13% | Population Tubulin-Different-Phenotype (%) [11]: 32% | Total Cell Count [11]: 517 | Population Apoptotic (%) [12]: 50% | Population Fragmented Nuclei (%) [12]: 12% | Population Healthy Nuclei (%) [12]: 80% | Population Hoechst High Intensity Objects (%) [12]: 3% | Population Mitochondria Different-Phenotype (%) [12]: 56% | Population Mitotic Cells (%) [12]: 50% | Population Normal (%) [12]: 96% | Population Pyknosed Nuclei (%) [12]: 6% | Population Tubulin-Different-Phenotype (%) [12]: 26% | Total Cell Count [12]: 607

Cc1nn(C)c2nc(NNC(=O)Nc3cc(Cl)nc(Cl)c3)cc(C(C)C)c12
Population Apoptotic (%) [1]: 27% | Population Fragmented Nuclei (%) [1]: 5% | Population Healthy Nuclei (%) [1]: 77% | Population Hoechst High Intensity Objects (%) [1]: 5% | Population Membrane Permeable-Phenotype (%) [1]: 0% | Population Mitochondria Different-Phenotype (%) [1]: 37% | Population Mitotic Cells (%) [1]: 72% | Population Normal (%) [1]: 94% | Population Pyknosed Nuclei (%) [1]: 16% | Population Tubulin-Different-Phenotype (%) [1]: 26% | Total Cell Count [1]: 467 | Population Apoptotic (%) [2]: 40% | Population Healthy Nuclei (%) [2]: 81% | Population Hoechst High Intensity Objects (%) [2]: 2% | Population Mitochondria Different-Phenotype (%) [2]: 59% | Population Mitotic Cells (%) [2]: 60% | Population Normal (%) [2]: 97% | Population Pyknosed Nuclei (%) [2]: 13% | Population Tubulin-Different-Phenotype (%) [2]: 25% | Total Cell Count [2]: 383 | Population Apoptotic (%) [3]: 55% | Population Fragmented Nuclei (%) [3]: 5% | Population Healthy Nuclei (%) [3]: 61% | Population Hoechst High Intensity Objects (%) [3]: 12% | Population Membrane Permeable-Phenotype (%) [3]: 1% | Population Mitochondria Different-Phenotype (%) [3]: 79% | Population Mitotic Cells (%) [3]: 44% | Population Normal (%) [3]: 88% | Population Pyknosed Nuclei (%) [3]: 32% | Population Tubulin-Different-Phenotype (%) [3]: 80% | Total Cell Count [3]: 300 | Population Apoptotic (%) [4]: 46% | Population Fragmented Nuclei (%) [4]: 4% | Population Healthy Nuclei (%) [4]: 74% | Population Hoechst High Intensity Objects (%) [4]: 3% | Population Mitochondria Different-Phenotype (%) [4]: 84% | Population Mitotic Cells (%) [4]: 53% | Population Normal (%) [4]: 96% | Population Pyknosed Nuclei (%) [4]: 21% | Population Tubulin-Different-Phenotype (%) [4]: 75% | Total Cell Count [4]: 396 | Population Apoptotic (%) [5]: 31% | Population Fragmented Nuclei (%) [5]: 9% | Population Healthy Nuclei (%) [5]: 78% | Population Hoechst High Intensity Objects (%) [5]: 3% | Population Membrane Permeable-Phenotype (%) [5]: 0% | Population Mitochondria Different-Phenotype (%) [5]: 27% | Population Mitotic Cells (%) [5]: 68% | Population Normal (%) [5]: 96% | Population Pyknosed Nuclei (%) [5]: 11% | Population Tubulin-Different-Phenotype (%) [5]: 20% | Total Cell Count [5]: 608 | Population Fragmented Nuclei (%) [6]: 6% | Population Healthy Nuclei (%) [6]: 82% | Population Hoechst High Intensity Objects (%) [6]: 1% | Population Mitochondria Different-Phenotype (%) [6]: 37% | Population Normal (%) [6]: 98% | Population Tubulin-Different-Phenotype (%) [6]: 19% | Total Cell Count [6]: 512 | Population Apoptotic (%) [7]: 59% | Population Fragmented Nuclei (%) [7]: 10% | Population Healthy Nuclei (%) [7]: 66% | Population Hoechst High Intensity Objects (%) [7]: 5% | Population Membrane Permeable-Phenotype (%) [7]: 0% | Population Mitochondria Different-Phenotype (%) [7]: 78% | Population Mitotic Cells (%) [7]: 40% | Population Normal (%) [7]: 94% | Population Pyknosed Nuclei (%) [7]: 22% | Population Tubulin-Different-Phenotype (%) [7]: 74% | Total Cell Count [7]: 321 | Population Apoptotic (%) [8]: 55% | Population Fragmented Nuclei (%) [8]: 5% | Population Healthy Nuclei (%) [8]: 78% | Population Mitochondria Different-Phenotype (%) [8]: 80% | Population Mitotic Cells (%) [8]: 44% | Population Normal (%) [8]: 95% | Population Pyknosed Nuclei (%) [8]: 16% | Population Tubulin-Different-Phenotype (%) [8]: 69% | Total Cell Count [8]: 440 | Population Apoptotic (%) [9]: 27% | Population Fragmented Nuclei (%) [9]: 12% | Population Healthy Nuclei (%) [9]: 78% | Population Hoechst High Intensity Objects (%) [9]: 3% | Population Membrane Permeable-Phenotype (%) [9]: 1% | Population Mitochondria Different-Phenotype (%) [9]: 17% | Population Mitotic Cells (%) [9]: 72% | Population Normal (%) [9]: 96% | Population Pyknosed Nuclei (%) [9]: 9% | Population Tubulin-Different-Phenotype (%) [9]: 16% | Total Cell Count [9]: 912 | Population Apoptotic (%) [10]: 18% | Population Fragmented Nuclei (%) [10]: 13% | Population Healthy Nuclei (%) [10]: 81% | Population Hoechst High Intensity Objects (%) [10]: 2% | Population Mitochondria Different-Phenotype (%) [10]: 25% | Population Mitotic Cells (%) [10]: 81% | Population Normal (%) [10]: 97% | Population Pyknosed Nuclei (%) [10]: 5% | Population Tubulin-Different-Phenotype (%) [10]: 19% | Total Cell Count [10]: 748 | Population Apoptotic (%) [11]: 62% | Population Fragmented Nuclei (%) [11]: 9% | Population Healthy Nuclei (%) [11]: 72% | Population Hoechst High Intensity Objects (%) [11]: 3% | Population Membrane Permeable-Phenotype (%) [11]: 0% | Population Mitochondria Different-Phenotype (%) [11]: 82% | Population Mitotic Cells (%) [11]: 37% | Population Normal (%) [11]: 96% | Population Pyknosed Nuclei (%) [11]: 18% | Population Tubulin-Different-Phenotype (%) [11]: 78% | Total Cell Count [11]: 387 | Population Apoptotic (%) [12]: 45% | Population Healthy Nuclei (%) [12]: 79% | Population Hoechst High Intensity Objects (%) [12]: 4% | Population Mitochondria Different-Phenotype (%) [12]: 71% | Population Mitotic Cells (%) [12]: 55% | Population Normal (%) [12]: 95% | Population Pyknosed Nuclei (%) [12]: 10% | Population Tubulin-Different-Phenotype (%) [12]: 63% | Total Cell Count [12]: 593
